NALP1 yeast inh = NALP1 inhibition; S. cerevisiae NALP1/ASC/caspase-1 growth, X-gal OD620, 72 h; inhibition, % at 10 µM; actives 0.61% (n = 280,000); AID 2071; in the data active = inhibition mostly above about 24%, no sharp cut-off; inactive = mostly below about 32%
NALP3 yeast inh = blocks the NALP3 inflammasome reconstituted in yeast; AID 2825; Yeast reconstituted NLRP3/ASC/caspase-1, beta-gal luminescence, 24 h; actives 0.39% (n = 330,000); inhibition, % at 10 µM;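 active = inhibition of 50% or more; inactive = inhibition below 50%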;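 also: plate controls were induced DMSO wells for no effect and uninduced yeast grown without galactose for full effect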
MC4R ag barr = activates human MC4R beta-arrestin recruitment; U2OS MC4R beta-arrestin complementation, luminescence; percent of melanotan II response, DMSO zero; activation, % at 8.9 µM; actives 0.98% (n = 360,000); AID 540308;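 active = activation above a per-plate cutoff, the mean activation of sample wells on that plate plus 3 SD, cut at about 8% in these data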
Target sequence (P32245 whole entry, looked up): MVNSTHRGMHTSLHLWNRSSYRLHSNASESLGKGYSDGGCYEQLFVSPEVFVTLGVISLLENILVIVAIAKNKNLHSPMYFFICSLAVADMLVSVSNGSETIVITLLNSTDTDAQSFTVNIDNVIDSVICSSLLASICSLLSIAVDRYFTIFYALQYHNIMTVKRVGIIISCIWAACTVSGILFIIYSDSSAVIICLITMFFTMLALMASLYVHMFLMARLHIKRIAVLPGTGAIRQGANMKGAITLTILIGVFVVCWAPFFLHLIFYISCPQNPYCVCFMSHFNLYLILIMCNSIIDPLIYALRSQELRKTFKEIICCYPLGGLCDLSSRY
Tb MetRS inh = Trypanosoma brucei MetRS inhibition | purified T. brucei MetRS, ATP depletion, Kinase-Glo luminescence | inhibition, % at 11.9 µM | actives 0.4% (n = 360,000) | AID 624268;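 active = inhibition above a per-plate cutoff of the control wells' mean inhibition plus 3 SD, cut at about 5.5% in these data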;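 also: 0% = DMSO wells median and 100% = median of wells with control inhibitor compound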
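Material: T. brucei methionyl-tRNA synthetase, purified; reagent: substrates ATP, L-methionine and bulk Escherichia coli tRNA; dosing: 11.9 µM single point; timing: 15 min plus 2 h at 25 °C; detection: luminescence of leftover ATP; evaluation: % inhibition; control set: DMSO-only wells as low control; replicates: singlicate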
MC4R antagonist = antagonists of human melanocortin 4 receptor (MC4R); P32245; MC4R-expressing cells, MTII-stimulated cAMP, LANCE TR-FRET; inhibition, % at 6.5 µM; actives 0.48% (n = 360,000);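 active = inhibition above its plate's cutoff, the mean of tested wells on that plate plus 3 SD, cut at about 29% in these data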;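 also: 0% = Melanotan II alone and 100% = Melanotan II plus saturating MCL0020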
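System: U2OS-MC4R stable cell line; Technique: Eu-cAMP/anti-cAMP TR-FRET, emission 671 nm; Repeats: single well per compound; Also added: Melanotan II; Dosing: one concentration, 6.5 µM nominal; Schedule: 30-min compound, 1-h challenge, 1-h detection, room temperature.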
A1 inh = inhibitors of the anti-apoptotic protein A1, read as caspase activation. MEF A1-2A-BIM cells, Caspase-Glo 3/7 luminescence, 3 h; percent of clofoctol response, vehicle zero. caspase activation, % (concentration not given with the values). actives 0.066% (n = 330,000);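 active = over half of replicate activation scores above 10%, or exactly half above 10 with the replicate mean above 10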
Active calls of the source: *; . = no result shown; ! = a repeat was not active. Rows were chosen to be rich in hits. Some 2.5% of all compounds tested hit in one or more screens of this group.

SMILES	NALP1 yeast inh	NALP3 yeast inh	MC4R ag barr	Tb MetRS inh	MC4R antagonist	A1 inh
O=C(Nc1c(-c2ccccc2)[nH][nH]c1=O)c1ccccc1	.	.	.	-0.7	.	.
CN(CCc1ccccc1)C(=O)c1cccc(NC(=O)Cc2cccc(NC(=O)C3CCN(C(=O)C4CCC4)CC3)c2)c1	.	.	2.1	0.6	9.2	.
COc1cccc(NC(=O)CN2C(=O)COc3ccc(S(=O)(=O)N4CCOCC4)cc32)c1	-9.7	0.3	0.3	-0.2	20.1	1.3
FC(F)(F)c1nc(NCc2ccccc2)c2nnn(Cc3ccccc3)c2n1	25.7	-12.1	8.4*	0.0	-8.2	-0.9
O=C(C[n+]1ccccc1)N/N=C/c1ccccc1F	8.4	13.0	3.5	-0.3	24.4	1.8
Oc1c(CN2CCCCC2)cc(Br)c2cccnc12	58.4*	44.3	-2.3	-0.1	26.8	-1.6
Nc1c(C(=O)Nc2ccc3c(c2)OCCO3)nnn1Cc1ccc(Br)cc1	.	16.1	8.4*	-0.4	2.0	-0.4
O=C(NCc1cc(C(F)(F)F)ccc1Cl)c1cccc2c1C(=O)c1ccc(-c3ccc(OC(F)(F)F)cc3)cc1S2(=O)=O	.	10.7	.	.	.	0.3
CC(C)(C)NC(=O)Cn1c(=O)oc2cc(S(=O)(=O)N3CCc4ccccc43)ccc21	13.5	2.0	0.0	0.0	11.4	0.1
O=C1CC(N2CCCN(C3CC(=O)N(c4ccc(F)cc4)C3=O)CC2)C(=O)N1c1ccc(F)cc1 (centres undefined)	39.1*	25.6	-1.8	-1.2	5.3	-0.8
O=C(CN1CCN(S(=O)(=O)c2ccc(F)c(F)c2)CC1)Nc1ccccc1C(=O)NC1CC1	.	15.6	2.2	-0.4	6.0	.
CCCS(=O)(=O)Nc1ccc(N2CCCCC2)c(S(=O)(=O)Nc2ccccc2OC)c1	.	5.1	-3.0	-0.1	12.2	.
O=C(c1ccccc1)c1cccc[n+]1[O-]	16.7	3.0	-0.3	-0.8	-4.9	1.0
CC(=O)c1cccc(NC(=O)c2c(-c3c(F)cccc3Cl)noc2C)c1	.	9.1	0.3	-0.5	-6.9	-0.3
Cc1ccccc1OCC(O)Cn1c(=N)n(CCN2CCOCC2)c2ccccc21 (centres undefined)	42.8*!	-1.0	0.4	-1.5	5.1	0.1
CCOC(=O)c1ccc(N2C(=O)CC(N3CCOCC3)C2=O)cc1 (centres undefined)	30.0*	12.9	-1.5	0.0	9.8	1.4
COc1ccc(S(=O)(=O)NNS(=O)(=O)c2ccc(OC)c(OC)c2)cc1OC	.	.	.	-0.1	.	.
Cc1cccc(C)c1N1C(=O)c2ccccc2NC(=O)C1C(=O)NCc1ccco1 (centres undefined)	.	.	.	0.3	.	.
C/C=C(\C)C(=O)OC1[C@H](OC(C)=O)C2(CO)C(CC1(C)C)C1=CCC3C4(C)CCC(O[C@@H]5O[C@H](C(=O)O)[C@@H](O[C@@H]6O[C@H](CO)[C@@H](O)[C@H](O)[C@H]6O)[C@H](O)[C@H]5O[C@H]5O[C@H](CO)[C@@H](O)[C@H](O)[C@H]5O)[C@](C)(CO)C4CCC3(C)[C@]1(C)C[C@H]2O (some centres undefined)	.	.	-3.8	-1.1	94.8*	.
COc1cc(NC(=O)c2cccs2)cc(OC)c1	65.2*	49.3	0.7	-0.9	1.6	0.1
CCC1S/C(=C(\C#N)C(=O)NCc2ccco2)N(c2ccc(Br)cc2)C1=O (centres undefined)	21.8*	11.0	0.4	0.3	6.8	-1.1
COc1cc2c(cc1OC)CN(C(=O)c1cc(C3CC3)nn1-c1ccccc1)CC2	.	21.4	-2.7	0.0	8.3	0.0
Cc1ccc(C(=O)N[C@H](C(=O)N2CCN(c3ccccc3F)CC2)C(C)C)cc1	-9.8	24.6	-0.8	-0.5	0.1	0.5
Cc1cc(C)cc(NC(=O)Cn2nnc(C(=O)NCc3ccccc3Cl)c2N)c1	-15.2	18.1	10.4*	0.2	0.4	1.0
C=CS(=O)(=O)c1ccc(Oc2ccc(S(=O)(=O)C=C)cc2)cc1	74.8*	39.1	-2.0	-0.4	14.3	0.4
SMILES	NALP1 yeast inh	NALP3 yeast inh	MC4R ag barr	Tb MetRS inh	MC4R antagonist	A1 inh
CCN(CCO)C(=O)c1ccc2nc(Cc3ccc(OC)cc3)oc2c1	.	.	0.4	-1.2	3.6	-3.1
O=S1(=O)CC(N2CCCC2)CN1Cc1cn(Cc2cccc(Cl)c2)nn1 (centres undefined)	.	.	.	-0.3	.	.
CC1=CC(C)(C)N(C(=O)CCl)c2cc(C)ccc21	-3.0	24.7	-2.2	-0.2	0.2	0.8
CCOC(=O)c1cc(C(=O)NC(C)c2ccccc2)c(=O)[nH]c1C (centres undefined)	14.2	7.6	1.3	-0.2	11.1	0.5
O=C(/C=C/Nc1ccc(F)c(Cl)c1)c1ccco1	30.8*	2.4	-1.1	-0.6	-5.8	-2.4
CN(c1ccccc1)S(=O)(=O)c1cc(C(=O)NCc2ccco2)ccc1Cl	.	.	0.3	0.2	17.5	.
CSc1nc(-c2ccccc2)nc(N2CCN(C)CC2)c1C(C)=O	34.0*	42.9	-0.4	-1.4	-3.3	-0.3
CCCCCCNC(=O)CCc1nc2cccnc2n1Cc1ccc(OC)cc1	11.6	15.9	-1.4	-0.8	8.2	-0.4
O=C(N/N=C/c1ccco1)c1cc(Br)ccc1OCc1ccccc1	19.7	5.0	9.4*	-0.7	2.8	-1.4
Cc1cccc(N(Cc2ccccc2)C(=O)CCl)c1	-12.6	.	21.8*	0.3	25.3	.
CS(=O)(=O)c1ccc(C(=O)OC2CCOC2=O)cc1[N+](=O)[O-] (centres undefined)	6.1	14.4	-2.7	-0.4	31.5*	1.3
CCOc1ccc(NC(=S)Nc2cccc3ccccc23)cc1	40.5*	20.1	-2.3	-0.1	-5.3	-1.3
CC(=O)Nc1ccc(NC(=O)C(C)OC(=O)CCSc2ccccc2Cl)cc1 (centres undefined)	.	16.6	-1.2	-0.4	-4.8	-1.4
C[C@H](CO)N1C[C@H](C)[C@@H](CN(C)S(=O)(=O)c2ccccc2F)OCc2cnnn2CCCC1=O	.	.	0.4	0.2	-0.3	.
COc1ccc(-n2nnnc2SCC(=O)c2cccc(OC)c2)cc1	21.1	13.1	1.3	-0.4	19.6	-0.4
O=C(Nc1ccncc1)c1cccc(F)c1	0.9	16.7	-0.8	-0.6	0.1	-0.6
c1ccc(CCNc2c3c(nc4ncnn24)CCC3)cc1	25.0*	-11.4	0.4	-0.1	2.0	0.4
